# Tests used:
# [1] = biological target: T1, Neuraminidase (Influenza A virus, UniProt B4URF0); assay: Inhibition of Influenza A virus (A/Sydney/5/1997(H3N2)) neuraminidase infected in chick embryo using MUNANA as substrate after 1 hr by spectrophotometric analysis
# [2] = biological target: T1, Neuraminidase; assay: Inhibition of Influenza A virus (A/Indonesia/5/2005(H5N1)) neuraminidase infected in chick embryo using MUNANA as substrate after 1 hr by spectrophotometric analysis
# [3] = biological target: T1, Neuraminidase; assay: Inhibition of influenza A virus (A/Guangdong/376/2001(H1N1)) neuraminidase infected in chick embryo using MUNANA as substrate after 1 hr by spectrophotometric analysis
# [4] = biological target: T1, Neuraminidase; assay: Inhibition of Influenza A virus Mississippi/1/85(H3N2) neuraminidase
# [5] = biological target: T1, Neuraminidase; assay: Inhibition of Influenza A virus H5N1 neuraminidase
# [6] = biological target: T1, Neuraminidase; assay: Inhibition of Influenza A virus […]/78(H1N1) neuraminidase
# [7] = biological target: Neuraminidase (Influenza A virus) (UniProt B4URF0); assay: Inhibition of influenza A virus (A/Guangdong/376/2001(H1N1)) neuraminidase infected in chick embryo using MUNANA as substrate at 1 uM after 1 hr by spectrophotometric analysis
# [8] = Tmax in Sprague-Dawley rat at 10 mg/kg, po; assay type: ADME, organism-based; parameters: dose 10 mg/kg, route oral; settings: in vivo
# In short: (§1)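 Single 10 mg/kg oral dose given to male Sprague-Dawley rats (~250 g), three per group. Blood was sampled via the retrobulbar vein at 0, 5, 15 and 30 min and at 1, 2, 5, 8 and 24 h. Plasma concentrations were measured by LC/MS/MS, and parameters came from noncompartmental analysis of mean plasma concentrations.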
# [9] = Terminal half life in Sprague-Dawley rat at 10 mg/kg, po; assay type: ADME, organism-based; parameters: dose 10 mg/kg, route oral; settings: in vivo, read-out: beta t1/2 (converted)
# In short: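 Single 10 mg/kg oral dose given to male Sprague-Dawley rats (~250 g), three per group. Plasma concentrations were measured by LC/MS/MS, and parameters came from noncompartmental analysis of mean plasma concentrations.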
# [10] = Terminal half life in Sprague-Dawley rat at 10 mg/kg, iv; assay type: ADME, organism-based; parameters: dose 10 mg/kg, route intravenous; settings: in vivo, read-out: beta t1/2 (converted)
# [11] = Volume of distribution at steady state in Sprague-Dawley rat at 10 mg/kg, iv; assay type: ADME, organism-based; parameters: dose 10 mg/kg, route intravenous; settings: in vivo, read-out: Vdss
# [12] = Cmax in Sprague-Dawley rat at 10 mg/kg, po; assay type: ADME, organism-based; parameters: dose 10 mg/kg, route oral; settings: in vivo; in short: as §1
# [13] = Clearance in Sprague-Dawley rat at 10 mg/kg, iv; assay type: ADME, organism-based; parameters: dose 10 mg/kg, route intravenous; settings: in vivo
# [14] = Oral bioavailability in Sprague-Dawley rat at 10 mg/kg; assay type: ADME, organism-based; settings: in vivo; in short: as §1
# [15] = Cmax in Sprague-Dawley rat at 2 mg/kg, iv; assay type: ADME, organism-based; parameters: dose 2 mg/kg, route intravenous; settings: in vivo
# In short: (§2)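 Male Sprague-Dawley rats (~250 g), three per group, given a single 2 mg/kg intravenous dose. Blood samples were drawn via the retrobulbar vein at 0, 5, 15 and 30 min and at 1, 2, 5, 8 and 24 h. Plasma levels were quantified by LC/MS/MS, and parameters were derived by noncompartmental analysis of mean plasma concentrations.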
# [16] = Volume of distribution at steady state in Sprague-Dawley rat at 2 mg/kg, iv; assay type: ADME, organism-based; parameters: dose 2 mg/kg, route intravenous; settings: in vivo, read-out: Vdss; in short: as §2
# [17] = Terminal half life in Sprague-Dawley rat at 2 mg/kg, iv; assay type: ADME, organism-based; parameters: dose 2 mg/kg, route intravenous; settings: in vivo, read-out: beta t1/2 (converted); in short: as §2
# [18] = Clearance in Sprague-Dawley rat at 2 mg/kg, iv; assay type: ADME, organism-based; parameters: dose 2 mg/kg, route intravenous; settings: in vivo; in short: as §2
# [19] = Mean residence time in Sprague-Dawley rat at 10 mg/kg, po; assay type: ADME, organism-based; parameters: dose 10 mg/kg, route oral; settings: in vivo; in short: as §1
# [20] = AUC (0 to 8 hrs) in Sprague-Dawley rat at 10 mg/kg, po; assay type: ADME, organism-based; parameters: time < 8 hr, dose 10 mg/kg, route oral; settings: plasma
# In short: (§3)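 Male Sprague-Dawley rats (~250 g), three per group. One group received 10 mg/kg orally and the other 2 mg/kg intravenously. Blood was drawn from the retrobulbar vein at 0, 5, 15 and 30 min and at 1, 2, 5, 8 and 24 h. Plasma levels were measured by LC/MS/MS, and parameters were calculated by noncompartmental analysis of mean plasma concentrations.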
# [21] = AUC (0 to 8 hrs) in Sprague-Dawley rat at 2 mg/kg, iv; assay type: ADME, organism-based; parameters: time < 8 hr, dose 2 mg/kg, route intravenous; settings: plasma; in short: as §3
# [22] = Mean residence time in Sprague-Dawley rat at 2 mg/kg, iv; assay type: ADME, organism-based; parameters: dose 2 mg/kg, route intravenous; settings: in vivo; in short: as §2
# T1 sequence (B4URF0 whole entry): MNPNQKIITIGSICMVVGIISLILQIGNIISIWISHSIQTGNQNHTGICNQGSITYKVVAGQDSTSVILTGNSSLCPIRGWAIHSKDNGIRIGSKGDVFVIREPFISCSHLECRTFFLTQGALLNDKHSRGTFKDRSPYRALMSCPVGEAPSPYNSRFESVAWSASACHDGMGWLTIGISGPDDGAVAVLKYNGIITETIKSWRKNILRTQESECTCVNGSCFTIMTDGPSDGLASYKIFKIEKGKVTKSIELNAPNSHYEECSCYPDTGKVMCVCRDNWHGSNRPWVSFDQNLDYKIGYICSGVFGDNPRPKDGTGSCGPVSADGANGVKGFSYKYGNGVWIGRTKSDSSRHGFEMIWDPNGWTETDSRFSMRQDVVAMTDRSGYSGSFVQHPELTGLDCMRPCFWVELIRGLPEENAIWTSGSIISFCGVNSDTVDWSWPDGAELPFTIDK
# Chain of Neuraminidase (Influenza A virus) (B4URF0 as listed by the source): as the sequence (B4URF0 whole entry) above
SMILES,IC50 [1] [µM],IC50 [2] [µM],IC50 [3] [µM],other results
CC(=O)N[C@H]1[C@H]([C@H](O)[C@H](O)CO)OC(C(=O)NCc2ccccc2F)=C[C@@H]1NC(=N)N,0.89,0.26,0.24,
CC(=O)N[C@H]1[C@H]([C@H](O)[C@H](O)CO)OC(C(=O)N[C@@H](C)C(=O)O)=C[C@@H]1NC(=N)N,0.41,0.063,0.1,
CC(=O)N[C@H]1[C@H]([C@H](O)[C@H](O)CO)OC(C(=O)O)=C[C@@H]1O [NEU5AC2EN],,,,IC50 [4]: 52 µM; IC50 [5]: 0.012 µM; IC50 [6]: 240 µM
CC(=O)N[C@H]1[C@H]([C@H](O)[C@H](O)CO)OC(C(=O)NCc2ccc(C)cc2)=C[C@@H]1NC(=N)N,0.85,0.28,0.26,
CC(=O)N[C@H]1[C@H]([C@H](O)[C@H](O)CO)OC(C(=O)N[C@H](C(=O)O)C(C)C)=C[C@@H]1N,5.15,4.3,2.25,
CC(=O)N[C@H]1[C@H]([C@H](O)[C@H](O)CO)OC(C(=O)N[C@H](C(=O)O)c2ccccc2)=C[C@@H]1O,60,74.4,60.5,
COc1ccc(CNC(=O)C2=C[C@H](O)[C@@H](NC(C)=O)[C@H]([C@H](O)[C@H](O)CO)O2)cc1,858,> 1000,> 1000,
CC(=O)N[C@H]1[C@H]([C@H](O)[C@H](O)CO)OC(C(=O)N2CCC(C(=O)O)CC2)=C[C@@H]1N,5.86,5.76,6.33,
CC(=O)N[C@H]1[C@H]([C@H](O)[C@H](O)CO)OC(C(=O)N[C@@H](CC(C)C)C(=O)O)=C[C@@H]1NC(=N)N,22.5,3.51,5.11,
CC(=O)N[C@H]1[C@H]([C@H](O)[C@H](O)CO)OC(C(=O)N[C@@H](CCC(=O)O)C(=O)O)=C[C@@H]1NC(=N)N,0.81,0.16,0.45,
CC[C@H](C)[C@H](NC(=O)C1=C[C@H](O)[C@@H](NC(C)=O)[C@H]([C@H](O)[C@H](O)CO)O1)C(=O)O,790,939,> 1000,
CC(=O)N[C@H]1[C@H]([C@H](O)[C@H](O)CO)OC(C(=O)NCc2ccc(F)cc2)=C[C@@H]1NC(=N)N,,,,inhibition [7]: 54.8%
CCOC(=O)C1=C[C@@H](OC(CC)CC)[C@H](NC(C)=O)[C@@H](N)C1.O=P(O)(O)O [OSELTAMIVIR PHOSPHATE],,,,Tmax [8]: 4 h; half-life [9]: 10.6 h; half-life [10]: 1.6 h; Vd [11]: 1.3 L/kg; Cmax [12]: 30 ng/mL; clearance [13]: 25 mL/min/kg; bioavailability [14]: 4.3%
CC(=O)N[C@H]1[C@H]([C@H](O)[C@H](O)CO)OC(C(=O)N[C@@H](CC(C)C)C(=O)O)=C[C@@H]1N,647,669,159,
CC(=O)N[C@H]1[C@H]([C@H](O)[C@H](O)CO)OC(C(=O)NCc2cccc(F)c2)=C[C@@H]1NC(=N)N,0.013,0.001,0.09,Cmax [15]: 8800 ng/mL; Tmax [8]: 1 h; half-life [9]: 2.96 h; Vd [16]: 0.23 L/kg; Cmax [12]: 260 nM; half-life [17]: 0.69 h; clearance [18]: 5.83 mL/min/kg; MRT [19]: 6.29 h; bioavailability [14]: 1.41%; AUC(0-t) at 8 h [20]: 378 ng·h/mL; AUC(0-t) at 8 h [21]: 5380 ng·h/mL; MRT [22]: 0.65 h
CC(=O)N[C@H]1[C@H]([C@H](O)[C@H](O)CO)OC(C(=O)N2CCC[C@@H](C(=O)O)C2)=C[C@@H]1N,146,162,103,
CC(=O)N[C@H]1[C@H]([C@H](O)[C@H](O)CO)OC(C(=O)N[C@@H](CC(C)C)C(=O)O)=C[C@@H]1O,918,> 1000,> 1000,
CC(=O)N[C@H]1[C@H]([C@H](O)[C@H](O)CO)OC(C(=O)O)=C[C@@H]1N=C(N)N [ZANAMIVIR],,,,Tmax [8]: 1.2 h; half-life [10]: 1.1 h; Vd [11]: 0.8 L/kg; Cmax [12]: 60 ng/mL; clearance [13]: 31.7 mL/min/kg
CC(=O)N[C@H]1[C@H]([C@H](O)[C@H](O)CO)OC(C(=O)NCc2cccc(Cl)c2)=C[C@@H]1NC(=N)N,,,,inhibition [7]: 51%
CC(=O)N[C@H]1[C@H]([C@H](O)[C@H](O)CO)OC(C(=O)NCc2ccccc2)=C[C@@H]1O,707,822,143,
CC(=O)N[C@H]1[C@H]([C@H](O)[C@H](O)CO)OC(C(=O)NCC(=O)O)=C[C@@H]1N,16.7,8.67,13.9,
CC(=O)N[C@H]1[C@H]([C@H](O)[C@H](O)CO)OC(C(=O)N[C@H](C(=O)O)C(C)C)=C[C@@H]1NC(=N)N,0.107,4.19,2.14,
CC(=O)N[C@H]1[C@H]([C@H](O)[C@H](O)CO)OC(C(=O)N[C@H](C(=O)O)C(C)C)=C[C@@H]1O,688,793,> 1000,
CC(=O)N[C@H]1[C@H]([C@H](O)[C@H](O)CO)OC(C(=O)N2CCOCC2)=C[C@@H]1O,52.9,66.7,98.9,
CC(=O)N[C@H]1[C@H]([C@H](O)[C@H](O)CO)OC(C(=O)NCCC(=O)O)=C[C@@H]1NC(=N)N,0.5,0.07,0.36,
